Compound activity from PubChem.
RGS4 block – inhibitors of human RGS4. 0.45% of 310,000 active. P49798. B-score at 10 µM. HEK293 M3R/RGS4 inducible, Fluo-4 calcium flux; hits give high values; triggered by carbachol at its EC20;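 active = B-score, a plate-corrected calcium signal, over three deviations above library mean, with baseline fluorescence within five deviations of library mean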;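 also: RGS4 expression induced by doxycycline in cells with stable M3 receptor; B-score is computed from the integrated fluorescence ratio over baseline after carbachol; higher B-score means a larger calcium signal and so more RGS4 inhibition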
Target sequence (P49798 whole entry, looked up): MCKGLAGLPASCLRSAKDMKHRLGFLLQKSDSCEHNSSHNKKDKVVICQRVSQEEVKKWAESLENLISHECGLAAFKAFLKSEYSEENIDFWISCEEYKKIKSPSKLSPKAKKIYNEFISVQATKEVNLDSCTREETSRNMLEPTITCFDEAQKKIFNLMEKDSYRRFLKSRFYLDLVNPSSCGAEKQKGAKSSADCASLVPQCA
MrgX1 allo act – human MrgX1 positive allosteric modulation, primary screen. 0.63% of 310,000 active. MrgX1-HEK293, Fluo-4 calcium flux, FDSS; hits give high values. Q96LB2. AID 588675. B-score at 10 µM;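 active = plate-corrected calcium response at least 3 library SD above typical, normal starting fluorescence, not activating the receptor alone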;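 also: compound read alongside a low EC10 to EC30 dose of BAM8-22 agonist; peak minus trough fluorescence over baseline measured at the second addition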
Target sequence (Q96LB2 whole entry, looked up): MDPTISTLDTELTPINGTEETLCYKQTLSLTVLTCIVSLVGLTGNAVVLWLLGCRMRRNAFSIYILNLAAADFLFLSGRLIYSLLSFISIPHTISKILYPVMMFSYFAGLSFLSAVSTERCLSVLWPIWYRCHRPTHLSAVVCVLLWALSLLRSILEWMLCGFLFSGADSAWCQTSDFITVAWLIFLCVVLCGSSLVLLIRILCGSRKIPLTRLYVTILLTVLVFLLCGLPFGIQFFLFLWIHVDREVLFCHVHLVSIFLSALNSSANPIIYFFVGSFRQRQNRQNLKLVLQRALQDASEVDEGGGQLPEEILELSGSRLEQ
MrgX1 antagonist – human MrgX1 receptor antagonism, primary screen; Q96LB2; MRGX1-HEK293 calcium flux, Fluo-4, BAM8-22 antagonism; hits give low values; B-score at 10 µM; 1.3% of 310,000 active;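 active = calcium-response B-score plate-corrected more than 3 library SD below zero, starting fluorescence within 5 deviations, no agonist response on first addition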;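 also: peak minus trough fluorescence over baseline after final BAM8-22 challenge near maximal dose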
RGS4 act – potentiators or activators of RGS4; B-score at 10 µM; 0.92% of 310,000 active; HEK293 M3R/inducible RGS4, carbachol calcium flux Fluo4; hits give low values;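 active = B-score of the integrated calcium signal more than 4 SD below the library mean, with starting fluorescence not abnormally high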;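 also: negative B-score means reduced calcium response which marks RGS4 activation or potentiation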
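Detection: kinetic calcium fluorescence imaging with Fluo4-AM dye, 2 µM / Material: HEK293 cells with stable M3R and inducible RGS4 / Schedule: recording 10 s baseline at 1 Hz, 100 s post-agonist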
Lipid droplet – modulators of hepatic lipid droplet formation; AML12 mouse hepatocytes, oleate lipid droplets, BODIPY imaging; inhibition, % at 6.5 µM; 0.4% of 240,000 active; AID 1656;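 active = lipid droplet intensity inhibited by at least 50%, with more than 500 cells counted; inconclusive = wells with under 300 cells, treated as cytotoxic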
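material = mouse AML12 hepatocyte cell line, fixed after treatment | also added = 100 µM oleic acid challenge | doses = compound at 6.5 µM only | schedule = overnight exposure | technique = Image-based BODIPY and DAPI two-channel analysis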
MrgX1 ag – activates human MrgX1 receptor signaling. MrgX1-HEK293 cells, Fluo-4 calcium fluorescence, agonist mode; hits give high values. 0.44% of 310,000 active. Q96LB2. B-score at 10 µM;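 active = calcium response B-score plate-corrected fluorescence ratio at least 3 library SD, with starting fluorescence B-score inside 5 SD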
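System: HEK293 cells stably expressing human MrgX1 receptor; Dosing: test compound in the initial addition of three; Schedule: overnight plating, then 30 min 37 °C plus 30 min room-temperature dye loading; Detection: kinetic calcium dye fluorescence, Fluo-4 NW; Controls: per-plate positive and negative controls for Z′ factor.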
MrgX1 ag confirm – confirmation of human MrgX1 receptor agonists. 78% of 600 active. shares compounds with MrgX1 ag. AID 602412. activation, % at 10 µM. MrgX1-HEK293, Fluo-4 calcium fluorescence, FDSS;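 active = calcium signal rise, corrected for plate position, at least 3 library SD high, with starting brightness within 5 such deviations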
HEK293 Ca flux – activity in parental HEK293 cells lacking MrgX1 | 2% of 4,000 active | Fluo-4 calcium fluorescence, FDSS | fluorescence ratio F(max-min)/F0 at 10 µM | shares compounds with MrgX1 antagonist;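 active = duplicate-averaged calcium fluorescence ratio at least three times the standard deviation of buffer wells, a nonspecific response in parental cells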
HEK293 Ca counter – activity in parental HEK293 cells without MrgX1. shares compounds with MrgX1 antagonist. parental HEK293 calcium flux, Fluo-4 fluorescence ratio; hits give high values. fluorescence ratio F(max-min)/F0 at 10 µM. 0.4% of 4,000 active;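 active = calcium fluorescence ratio, averaged over duplicates, at least 3 SD of the buffer-well ratio, meaning a nonspecific response in receptor-free cells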;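 also: untransfected parental HEK293 lacking MrgX1 used as counterscreen for MrgX1 allosteric activators; fluorescence change taken during the second addition on a kinetic imager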
HEK293 Ca cntr2 – MrgX1 activator counter-screen hit in parental HEK293 cells; shares compounds with MrgX1 antagonist; Fluo-4 calcium fluorescence (FDSS); hits give high values; fluorescence ratio F(max-min)/F0 at 10 µM; 8.7% of 4,000 active; AID 624115;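 active = calcium fluorescence ratio at least three times the spread of buffer wells, meaning a non-specific response in parental cells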
* marks the source's active call; other numbers are inactive results. In the library only some 3.8% were active in any assay of this set; here they are far more common.

Results for Cc1ccc(SCc2[nH]nc3c2C(c2ccco2)C(C#N)=C(N)O3)cc1 (stereo not drawn) ?
RGS4 block: inactive; MrgX1 allo act: inactive; MrgX1 antagonist: inactive; RGS4 act: inactive; Lipid droplet: -6; MrgX1 ag: 40*; MrgX1 ag confirm: 161%*; HEK293 Ca flux: inactive; HEK293 Ca counter: inactive; HEK293 Ca cntr2: inactive

Results for c1ccc(-c2csc(NC3=NCCCCC3)n2)cc1 ?
RGS4 block: inactive; MrgX1 allo act: inactive; MrgX1 antagonist: inactive; RGS4 act: inactive; Lipid droplet: -2; MrgX1 ag: inactive

How did CCN1/C(=C/c2ccc3cc(C)ccc3[n+]2CC)Sc2ccccc21 do in these assays?
RGS4 block: inactive; MrgX1 allo act: inactive; MrgX1 antagonist: inactive; RGS4 act: inactive; Lipid droplet: -155; MrgX1 ag: inactive

How did CC(C)c1ccc(C(=O)NNC(=O)c2ccncc2)cc1 do in these assays?
RGS4 block: inactive; MrgX1 allo act: inactive; MrgX1 antagonist: inactive; RGS4 act: inactive; Lipid droplet: -28; MrgX1 ag: inactive

Results for NC(=O)c1cc2ccncc2c2ccccc12 ?
RGS4 block: inactive; MrgX1 allo act: inactive; MrgX1 antagonist: inactive; RGS4 act: inactive; Lipid droplet: -6; MrgX1 ag: inactive

What do the screens show for `COc1ccc2c(c1)CC/C(=C\Nc1ccc3c(c1)OCO3)C2=O`?
RGS4 block: inactive; MrgX1 allo act: inactive; MrgX1 antagonist: inactive; RGS4 act: inactive; Lipid droplet: 1; MrgX1 ag: 27*; MrgX1 ag confirm: inactive; HEK293 Ca flux: inactive; HEK293 Ca counter: inactive; HEK293 Ca cntr2: inactive

What do the screens show for `CN1CCN(C(=S)Nc2ccc(S(N)(=O)=O)cc2)CC1`?
RGS4 block: inactive; MrgX1 allo act: inactive; MrgX1 antagonist: inactive; RGS4 act: inactive; Lipid droplet: 0; MrgX1 ag: inactive

Results for O=C(OCc1cc2ccccc2[nH]c1=O)c1cccs1 ?
RGS4 block: inactive; MrgX1 allo act: inactive; MrgX1 antagonist: inactive; RGS4 act: inactive; Lipid droplet: -8; MrgX1 ag: 38*; MrgX1 ag confirm: inactive; HEK293 Ca flux: inactive; HEK293 Ca counter: inactive; HEK293 Ca cntr2: inactive

Results for CCCOCC(O)CC(Cc1ccccc1)C(=O)NN (stereo not drawn) ?
RGS4 block: inactive; MrgX1 allo act: inactive; MrgX1 antagonist: inactive; RGS4 act: inactive; Lipid droplet: 20; MrgX1 ag: inactive

Results for Cc1ccc(S(=O)(=O)N2CCN(C(=O)c3cc(=O)c4ccccc4o3)CC2)cc1 ?
RGS4 block: inactive; MrgX1 allo act: inactive; MrgX1 antagonist: inactive; RGS4 act: inactive; Lipid droplet: -24; MrgX1 ag: inactive

Results for Cc1nn(-c2ccccc2)c2c1C(c1ccc(F)cc1F)C(C#N)=C(N)O2 (stereo not drawn) ?
RGS4 block: inactive; MrgX1 allo act: inactive; MrgX1 antagonist: inactive; RGS4 act: inactive; Lipid droplet: -1; MrgX1 ag: 27*; MrgX1 ag confirm: 183%*; HEK293 Ca flux: inactive; HEK293 Ca counter: inactive; HEK293 Ca cntr2: inactive

How did CC(=O)N1CCc2cc(S(=O)(=O)CCC(=O)Nc3ccc(Cl)cc3F)ccc21 do in these assays?
RGS4 block: inactive; MrgX1 allo act: inactive; MrgX1 antagonist: inactive; RGS4 act: inactive; Lipid droplet: -1; MrgX1 ag: inactive

Results for Cc1ccc(OCC(=O)NNC(=S)NC(=O)C(C)(C)C)c(Br)c1 ?
RGS4 block: inactive; MrgX1 allo act: inactive; MrgX1 antagonist: inactive; RGS4 act: inactive; Lipid droplet: 3; MrgX1 ag: 66*; MrgX1 ag confirm: 508%*; HEK293 Ca flux: inactive; HEK293 Ca counter: inactive; HEK293 Ca cntr2: 97*

What do the screens show for `COc1ccccc1Oc1ccnc2cc(Cl)ccc12`?
RGS4 block: inactive; MrgX1 allo act: inactive; MrgX1 antagonist: inactive; RGS4 act: inactive; Lipid droplet: 4; MrgX1 ag: 30*; MrgX1 ag confirm: 103%*; HEK293 Ca flux: inactive; HEK293 Ca counter: inactive; HEK293 Ca cntr2: inactive

How did CC(=O)N1CCOc2ccc(S(=O)(=O)N3CCC(C(=O)Nc4cc(C)ccc4C)CC3)cc21 do in these assays?
RGS4 block: inactive; MrgX1 allo act: inactive; MrgX1 antagonist: inactive; RGS4 act: inactive; Lipid droplet: 2; MrgX1 ag: inactive

How did COc1cc(C#N)ccc1OCC(=O)N1CCc2ccccc2C1 do in these assays?
RGS4 block: inactive; MrgX1 allo act: inactive; MrgX1 antagonist: inactive; RGS4 act: inactive; Lipid droplet: -6; MrgX1 ag: 50*; MrgX1 ag confirm: inactive; HEK293 Ca flux: inactive; HEK293 Ca counter: inactive; HEK293 Ca cntr2: inactive

Results for COc1ccc(-n2c(O)c(/C=N/NS(=O)(=O)c3cc(C)ccc3C)c3ccccc3c2=O)cc1OC ?
RGS4 block: inactive; MrgX1 allo act: inactive; MrgX1 antagonist: inactive; RGS4 act: -7.7*; Lipid droplet: 1; MrgX1 ag: 130*; MrgX1 ag confirm: 322%*; HEK293 Ca flux: 0.32*; HEK293 Ca counter: inactive; HEK293 Ca cntr2: 132*

How did CCc1ccc(S(=O)(=O)/N=C2\C=C(NS(=O)(=O)c3ccccc3)C(=O)c3ccccc32)cc1 do in these assays?
RGS4 block: inactive; RGS4 act: inactive; Lipid droplet: 11

What do the screens show for `CC(C)n1c(-c2ccc(N(C)C)cc2)nc2ccccc21`?
MrgX1 allo act: inactive; MrgX1 antagonist: inactive; MrgX1 ag: 30*; MrgX1 ag confirm: 162%*; HEK293 Ca flux: inactive; HEK293 Ca counter: inactive; HEK293 Ca cntr2: inactive

Results for CCCCOc1ccc(C(O)(CCC)CCN2CCOCC2)cc1 (stereo not drawn) ?
RGS4 block: inactive; MrgX1 allo act: inactive; MrgX1 antagonist: inactive; RGS4 act: inactive; Lipid droplet: 2; MrgX1 ag: inactive

Results for CC(C)CN(CC(C)C)S(=O)(=O)N1CCC(C(=O)NCc2ccc(F)cc2)CC1 ?
RGS4 block: inactive; MrgX1 allo act: inactive; MrgX1 antagonist: inactive; RGS4 act: inactive; MrgX1 ag: inactive
